MT1-MMP act inh – blockers of MT1-MMP proenzyme processing, primary screen, HT1080 RFP-PRO-GFP cells, GFP/RFP fluorescence | Matrix metalloproteinase-14 (Homo sapiens), P50281 | GFP/RFP ratio fluorescence, overnight; percent of plate control window, DMSO zero | GFP/RFP ratio change, % at 20 µM | hit rate 0.061% among 360,000 | AID 651647, 2012;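 active = GFP/RFP ratio change of at least 30% with cell ATP level not reduced by more than half and red fluorescence within 50% of control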
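Material – HT1080 RFP-PRO-GFP cells · Control set – DMSO wells and RFP-L50D-GFP cells · Incubation – overnight cell settling, then overnight compound exposure, 37 °C, 5% CO2 · Compound dosing – single-point 20 µM compound, 1% DMSO · Read-out – GFP/RFP fluorescence ratio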
ATG4B inh – ATG4B protease inhibitors, primary screen, biochemical, fluorescence, uHTS; ATG4B cleavage of LC3-PLA2, NBD-HPC fluorescence, 1 h; inhibition, % at 8.33 µM; hit rate 0.51% among 340,000; AID 504462, 2011; in the data active = inhibition above about 40%
Target sequence (Q9Y4P1 whole entry, looked up): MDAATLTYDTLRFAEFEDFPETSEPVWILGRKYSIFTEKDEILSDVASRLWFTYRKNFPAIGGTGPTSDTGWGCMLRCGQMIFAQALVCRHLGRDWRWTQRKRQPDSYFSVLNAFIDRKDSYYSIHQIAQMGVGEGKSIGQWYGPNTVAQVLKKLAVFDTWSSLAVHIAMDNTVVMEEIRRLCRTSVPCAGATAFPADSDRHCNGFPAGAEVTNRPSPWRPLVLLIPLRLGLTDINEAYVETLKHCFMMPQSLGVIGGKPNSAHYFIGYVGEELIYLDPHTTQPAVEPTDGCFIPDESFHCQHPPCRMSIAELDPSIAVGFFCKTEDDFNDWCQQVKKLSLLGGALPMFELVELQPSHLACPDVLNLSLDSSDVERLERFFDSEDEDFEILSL
MPTP inh – mitochondrial permeability transition pore inhibitors, primary screen, biochemical, isolated mouse mitochondria, absorbance; Ca2+ swelling absorbance, 30 min; inhibition, % at 10 µM; hit rate 1.4% among 360,000;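 active = inhibition of 50% or more, scaled per plate between neutral and stimulator controls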
SKN-1 inh – suppressors of acrylamide-induced Pgst-4::GFP reporter in worms, primary screen, SKN-1 inhibitor project, whole organism, uHTS, GFP/RFP fluorescence ratio, strain VP596; C. elegans VP596 Pgst-4::GFP/RFP ratio, 24 h; inhibition, % at 21.8 µM; hit rate 0.49% among 360,000;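 active = interference check ratio from 0.5 to 1.5 plus GFP to RFP signal ratio inhibition reaching or exceeding a fixed threshold, cut at about 30% in these data, passing the limit was not always enough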
MPTP counter – fluorescence retest of MPTP screen hits in isolated mitochondria, single concentration | shares compounds with MPTP inh | membrane potential, Rhodamine 123 fluorescence | inhibition, % at 10 µM | hit rate 78% among 5,000 | AID 624504, 2012; in the data active = inhibition above about 22%
MPTP swell DR – mitochondrial permeability transition pore inhibitors, dose response, biochemical, absorbance, uHTS hits | hit rate 58% among 780 | isolated mitochondria swelling | shares compounds with MPTP inh | AID 651561, 2012 | IC50, µM; in the data active = IC50 below about 20 µM
MPTP counter DR – fluorescent counter-screen in isolated mitochondria, dose response, counter-screen for MPTP inhibitor project, biochemical, fluorescence, uHTS hits; shares compounds with MPTP inh; isolated mitochondria counterscreen, fluorescence read-out; IC50, µM; hit rate 49% among 780; in the data active = IC50 below about 80 µM
Numbers stand for hits; 0 = inactive; - = not tested or not shown. This is a sample that favours compounds with a hit; in the whole collection about 2.3% have one here.

SMILES	MT1-MMP act inh	ATG4B inh	MPTP inh	SKN-1 inh	MPTP counter	others
COc1ccc(NC(=O)Nc2ccc3c(c2)N(C)C(=O)CS3)cc1Cl	0	0	93	0	68
COc1ccc(CN(C)Cc2c(O)ccc3cc(Br)ccc23)cc1OC	0	0	68.5	0	50.4
COc1ccc(C2SCCN2C(=S)Nc2cccc(Cl)c2)cc1 (stereo not drawn)	0	0	96	0	94
O=S(=O)(NC1CC(NS(=O)(=O)OCC(Cl)(Cl)Cl)C2CCCCC12)OCC(Cl)(Cl)Cl (stereo not drawn)	0	0	70	0	102
Clc1cccc2sc(-c3nnc(-c4ccccc4)o3)c(Cl)c12	0	0	0	0	-
CC(Oc1cc(-c2ccccc2)cc2ccccc12)C(=O)N1CCOCC1 (stereo not drawn)	0	0	0	0	-
CCOc1ccccc1NC(=O)Cn1nnc(-c2ccc(OCC)c(OCC)c2)n1	0	0	0	0	-
CC(CCc1ccccc1)NS(=O)(=O)c1ccc(Cl)c(C(=O)O)c1 (stereo not drawn)	0	0	0	0	-
Cc1ccc(-c2csc3ncnc(SCC(=O)NCc4ccc5c(c4)OCO5)c23)cc1	0	0	0	0	-
O=C1[C@H]2[C@@H](C(=O)N1c1cccc3ccccc13)C1(C(=O)c3ccccc3C1=O)N1CCC[C@@H]21	0	0	0	0	-
Cc1cc(C)c(S(=O)(=O)Nc2ncccc2C)c(C)c1	0	0	0	0	-
CC1CCCC(NC(=O)C2CCN(S(=O)(=O)c3cnc[nH]3)CC2)C1C (stereo not drawn)	0	0	0	0	-
CCNC(=S)NNC(=O)c1cc(-c2cccc(OCC)c2)nc2ccccc12	0	0	0	0	-
CN=C1c2c(-c3ccccc3)c3cc(OC)ccc3n2CCN1C	0	0	68	0	0	MPTP swell DR=10;MPTP counter DR=0
CCOC(=O)c1sc(NC(=O)CSc2n[nH]c(-c3ccncc3)n2)c(C#N)c1C	0	0	77.2	0	79.9
CCCn1c(SCC(=O)Nc2ccc3c(c2)OCO3)n[nH]c1=O	0	0	0	0	-
O=C(Nc1nc(-c2cc(Cl)sc2Cl)cs1)c1ccc(Br)s1	0	0	103.7	0	0
Cc1ccc2nc(N(CCCN(C)C)C(=O)COc3ccc(Cl)cc3)sc2c1	0	0	55.7	0	0	MPTP swell DR=4.23;MPTP counter DR=77.9
Cc1onc(-c2ccccc2)c1C(=O)NC(=S)NNC(=O)c1ccccc1O	0	0	95	0	0
COc1cccc(C2C(C#N)=C(N)OC3=C2C(=O)CC(c2ccco2)C3)c1OCc1ccc(F)cc1 (stereo not drawn)	0	0	0	0	-
CCOc1ccc(CN(C(=O)c2ccccn2)c2ccc(OC)c(Cl)c2)cc1	0	0	0	0	-
O=C(Nc1ccc(Cl)cc1)OCc1ccccn1	0	0	91	0	85
CN1CCN(c2cc3c(c4c2[nH]c2ccccc24)C(=O)CC(C)(C)C3)CC1	0	0	84.3	0	0
COc1cccc(-c2nc(-c3ccc(Br)o3)no2)c1	0	0	0	0	-
O=C(NNc1ccccc1[N+](=O)[O-])Nc1ccc(Cl)c(Cl)c1	0	0	102	0	84
SMILES	MT1-MMP act inh	ATG4B inh	MPTP inh	SKN-1 inh	MPTP counter	others
S=C(NCc1ccc(Cl)cc1)NC1CCN(Cc2ccccc2)CC1	0	0	71	0	24
O=C(NCCN1CCC(n2c(=O)[nH]c3ccccc32)CC1)c1ccc(OC(F)(F)F)cc1	0	-	0	0	-
O=C(Nc1ccccc1Br)C(=O)N1CCCC1	0	0	0	0	-
Cc1nc2c(cnn2-c2ccccc2Cl)c(=O)n1-c1ccc(N2CCC(C)CC2)cc1	0	0	0	0	-
O=C(c1ccccc1)c1ccc(OCCOCCN2CCN(Cc3ccccc3)CC2)cc1	0	0	84	0	0	MPTP swell DR=18;MPTP counter DR=27
CCCCn1c(SCC(=O)Nc2cc(C)on2)nc2ccsc2c1=O	0	0	0	0	-
O=[N+]([O-])c1ccccc1S(=O)(=O)Nc1ccc2c(c1)OCCO2	0	0	0	0	-
C=CCn1c(SCC2CCCCO2)nc2sc(CC)cc2c1=O (stereo not drawn)	0	0	54	0	22
CC(=O)c1ccccc1NC(=O)CCCNC(=O)c1ccc(Cl)cc1	0	0	0	0	-
Cc1ccc(-n2cc(CNCCCn3ccnc3C)c(-c3ccc(F)cc3)n2)cc1	0	0	59.5	0	0
Cc1nc2ccccc2n1Cc1ccc(Cl)cc1	0	0	94	0	96
O=C(c1ccc(O)c(Br)c1)c1cc(Br)ccc1O	0	0	94.1	0	93.3
COCCn1c(SCC(=O)N2CCCCC2)nc2c(c1=O)SC(C)C2 (stereo not drawn)	0	0	0	0	-
Oc1c(Br)cc(C=Nc2ccc3nc(-c4ccccc4)[nH]c3c2)c(O)c1Br	-	0	-	-	-
CC1CCN(S(=O)(=O)c2ccc(C(=O)Nc3ccccc3-c3nc4ccccc4[nH]3)cc2)CC1	0	0	94	0	64
Cc1cc(N2CCN(C)CC2)nc2ccc(NC(=O)CCC3CCCC3)cc12	0	0	0	0	-
COc1ccc(CNC(=S)Nc2cccc(Cl)c2)cc1	0	0	75	0	100
C[C@H]1CN([C@@H](C)CO)C(=O)Cc2cc(NC(=O)C3CC3)ccc2O[C@H]1CN(C)Cc1ccc(C(=O)O)cc1	0	0	0	0	-
NS(=O)(=O)c1ccc(NC(=O)Nc2ccc(Cl)cc2)cc1	0	0	77	0	85
O=S(=O)(c1ccccc1)N1CCN(c2cc(-c3ccccc3)nc3ncnn23)CC1	0	0	82	0	78
CCOC(=O)C1(C)CCN1C(=O)c1ccc(OC)c(F)c1 (stereo not drawn)	0	-	0	0	-
CCCCCC(O)(c1ccc(OCC)cc1)C(CN1CCOCC1)c1ccccc1 (stereo not drawn)	0	0	0	0	-
CCN(CC(=O)Nc1ccc(NC(C)=O)cc1)C(=O)CN1C(=O)C2CCCCC2C1=O (stereo not drawn)	0	0	0	0	-
Cc1ccccc1Cn1c(C)nc2ccccc21	0	0	101	0	89
Cc1c(C(=O)Nc2ccc(Cl)cc2)c2ccccn2c1CCc1ccncc1	0	0	85	0	90
CCCOc1nc2c(c(=O)n(C)c(=O)n2C)n1Cc1cccc2ccccc12	0	0	70	0	74
CCOC(=O)N(CC)OC(=O)Nc1ccc(Cl)cc1	0	0	57.4	0	63.4
CCCCNC(=O)C1(C)CCN1C(=O)c1ccc2sccc2c1 (stereo not drawn)	0	-	0	0	-

Screening data (PubChem)
